Measured values as given in ChEMBL document CHEMBL1127457, “Nonpeptide renin inhibitors with good intraduodenal bioavailability and efficacy in dog” (J Med Chem, 1994).

Assays:
[1] = Partition coefficient (logD6.5); details: octanol/water, pH 6.5
[2] = Average peak plasma concentration of compound after 10 mg/kg intraduodenal administration to Ferret
[3] = Average area under curve for the compound at 1 mg/kg dose after intravenous administration to rat; details: in vivo
[4] = Average area under curve for compound at 1 mg/kg dose intravenous administration to Ferret; details: in vivo
[5] = Average area under curve at 10 mg/kg dose after intraduodenal administration to Ferret; details: in vivo
[6] = molecular target: T1, Renin (Homo sapiens, UniProt P00797); test: Tested in vitro for its ability to inhibit the human plasma renin; format: cell-free
T1 sequence (P00797 whole entry): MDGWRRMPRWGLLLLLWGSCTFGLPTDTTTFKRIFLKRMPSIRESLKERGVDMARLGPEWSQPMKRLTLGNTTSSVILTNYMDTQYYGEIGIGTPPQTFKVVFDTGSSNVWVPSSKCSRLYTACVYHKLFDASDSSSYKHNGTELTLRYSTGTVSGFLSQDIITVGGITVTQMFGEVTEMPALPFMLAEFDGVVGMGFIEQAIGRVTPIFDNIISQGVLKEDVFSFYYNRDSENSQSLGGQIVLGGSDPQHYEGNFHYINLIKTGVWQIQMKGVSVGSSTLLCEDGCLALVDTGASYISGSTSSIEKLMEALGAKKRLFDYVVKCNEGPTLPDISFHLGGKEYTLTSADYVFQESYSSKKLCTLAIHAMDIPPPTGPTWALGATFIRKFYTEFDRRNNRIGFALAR
How it was run: (§1)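 IC50 against renin in plasma from the named species (dog, ferret, human, rat); single determination in most cases.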

[7] = species on record: Homo sapiens; details: Liver, Microsome
[8] = Average peak plasma concentration of compound after 10 mg/kg intraduodenal administration to rat
[9] = Oral bioavailability in ferret; details: in vivo
[10] = Oral bioavailability in rat; details: in vivo, intraduodenal, 10 mg/kg
[11] = Partition coefficient (logD7.4); details: octanol/water, pH 7.4
[12] = Average area under curve for the compound at 10 mg/kg dose after intraduodenal administration to rat; details: in vivo
[13] = Average peak plasma concentration of compound after 1 mg/kg intravenous administration to rat; details: plasma
[14] = Average peak plasma concentration of compound after 1 mg/kg intravenous administration to Ferret
[15] = molecular target: Renin (Mustela putorius furo); test: Tested in vitro for its ability to inhibit the ferret plasma renin
[16] = molecular target: T2, Renin (Rattus norvegicus, UniProt P08424); test: (§2) Tested in vitro for its ability to inhibit the rat plasma renin; format: cell-free; how it was run: as §1
T2 sequence (P08424 whole entry): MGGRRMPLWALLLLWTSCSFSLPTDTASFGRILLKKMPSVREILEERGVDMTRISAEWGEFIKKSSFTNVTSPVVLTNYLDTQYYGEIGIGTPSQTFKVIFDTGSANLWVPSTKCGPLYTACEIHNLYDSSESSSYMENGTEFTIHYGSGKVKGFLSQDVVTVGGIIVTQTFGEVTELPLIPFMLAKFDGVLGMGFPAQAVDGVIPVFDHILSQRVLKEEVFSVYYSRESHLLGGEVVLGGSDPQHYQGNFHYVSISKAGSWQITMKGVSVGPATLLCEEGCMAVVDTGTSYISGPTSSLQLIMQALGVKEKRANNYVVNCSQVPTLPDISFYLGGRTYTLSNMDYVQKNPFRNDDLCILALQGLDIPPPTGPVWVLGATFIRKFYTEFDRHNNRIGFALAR

[17] = molecular target: Renin (Canis familiaris); test: Tested in vitro for its ability to inhibit the dog plasma renin
[18] = Oral bioavailability in dog (salt depleted); details: in vivo
[19] = tested on: Canis familiaris; test: Mean arterial pressure response following 1 mg/kg intravenous administration to salt depleted dog; details: in vivo
[20] = tested on: Canis familiaris; test: Mean arterial pressure response following 10 mg/kg intraduodenal administration to salt depleted dog; details: in vivo, other
[21] = Average peak plasma concentration of compound at 10 mg/kg intraduodenal administration in salt depleted dog
[22] = Average peak plasma concentration of compound after 1 mg/kg intravenous administration in salt depleted dog
[23] = Average area under curve at 1 mg/kg intravenous administration to salt depleted dog; details: in vivo
[24] = C(compound) was tested for percent […] bioavailability in rat; format: ADME, organism-based; details: in vivo, po
How it was run: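 Intraduodenal rather than oral dosing: 10 mg/kg id, plus a 1 mg/kg iv bolus. Plasma drug levels were measured by renin-inhibition bioassay, which counts active metabolites as parent. Level–time data were fitted to a biexponential decay model to give AUC. Bioavailability is the dose-corrected AUCid/AUCiv for each experiment, given as mean ± SD of the mean; n=3 unless noted.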

[25] = Average area under curve at 10 mg/kg intraduodenal administration to salt depleted dog; details: in vivo
[26] = molecular target: T2, Renin; test: as §2; format: functional, cell-free; how it was run: as §1

| Structure (SMILES) | logD [1] | Cmax ([2]; plasma) | AUC [3] | AUC [4] | AUC [5] | IC50 [6] | Cmax ([8]; plasma) | bioavailability [9] | bioavailability [10] | logD [11] | AUC [12] | Cmax [13] | Cmax ([14]; plasma) | IC50 [15] | IC50 [16] | IC50 [17] | Rate (nM min-1 (nM of cytochrome P450)-1) [7] | also measured |
| --- | --- | --- | --- | --- | --- | --- | --- | --- | --- | --- | --- | --- | --- | --- | --- | --- | --- | --- |
| CCCC[C@H](N[C@@H](Cc1ccccc1)C(=O)N1CCC(OCOC)CC1)C(=O)N[C@@H](CC1CCCCC1)[C@@H](O)C[C@H](C(=O)NCCN1CCCCC1)C(C)C | > 5 | 3.73 µg/mL | 0.352 µg·h/mL | 1.68 µg·h/mL | 5.68 µg·h/mL | 0.014 µM | 0.36 µg/mL | 33% | 15% | > 5 | 0.57 µg·h/mL | 1 µg/mL | 3.6 µg/mL | – | – | – | 4.52 | – |
| CCCC[C@H](N[C@@H](Cc1ccccc1)C(=O)N1CCC(OCOC)CC1)C(=O)N[C@@H](CC1CCCCC1)[C@@H](O)C[C@H](C(=O)NCc1ccncc1)C(C)C | > 5 | – | 0.653 µg·h/mL | – | – | 0.0078 µM | 0.46 µg/mL | – | 11% | > 5 | 0.76 µg·h/mL | 2.48 µg/mL | – | 0.94 µM | 10 µM | 0.059 µM | 0.78 | – |
| CCCC[C@H](N[C@@H](Cc1ccccc1)C(=O)N1CCC(OCOC)CC1)C(=O)N[C@@H](CC1CCCCC1)[C@@H](O)C[C@H](C(=O)NCCN1CCOCC1)C(C)C | > 5 | 6.5 µg/mL | 0.242 µg·h/mL | 1.87 µg·h/mL | 9.75 µg·h/mL | 0.0039 µM | 0.91 µg/mL | 51% | – | > 5 | 1.22 µg·h/mL | 0.68 µg/mL | 2.84 µg/mL | 0.17 µM | 3.8 µM | 0.014 µM | 3.71 | bioavailability [18]: 52%; Arterial pressure [19]: 2849 % mmHg min; Arterial pressure [20]: 6449 % mmHg min; Cmax ([21]; plasma): 1.83 µg/mL; Cmax ([22]; plasma): 7 µg/mL; AUC [23]: 1.26 µg·h/mL; bioavailability [24]: 50%; AUC [25]: 6.53 µg·h/mL |
| CCCC[C@H](N[C@@H](Cc1ccccc1)C(=O)N1CCC(OCOC)CC1)C(=O)N[C@@H](CC1CCCCC1)[C@@H](O)C[C@H](C(=O)NCCc1ccccn1)C(C)C | – | – | – | – | – | 0.0094 µM | – | – | – | – | – | – | – | 0.51 µM | 7 µM | 0.033 µM | – | – |
| CCCC[C@H](N[C@@H](Cc1ccccc1)C(=O)N1CCC(OCOC)CC1)C(=O)N[C@@H](CC1CCCCC1)[C@@H](O)C[C@H](C(=O)NCc1ccccn1)C(C)C | > 5 | 9.12 µg/mL | 3.13 µg·h/mL | 3.03 µg·h/mL | 14.1 µg·h/mL | 0.012 µM | 4.57 µg/mL | 46% | 21% | > 5 | 6.87 µg·h/mL | 6.25 µg/mL | 10 µg/mL | 1 µM | – | 0.075 µM | 3.52 | IC50 [26]: > 10 µM |

More lines, main results first:

| logD [1] | Cmax ([2]; plasma) | AUC [3] | AUC [4] | AUC [5] | IC50 [6] | Cmax ([8]; plasma) | bioavailability [9] | bioavailability [10] | logD [11] | AUC [12] | Cmax [13] | Cmax ([14]; plasma) | IC50 [15] | IC50 [16] | IC50 [17] | Structure (SMILES) | Rate (nM min-1 (nM of cytochrome P450)-1) [7] | also measured |
| --- | --- | --- | --- | --- | --- | --- | --- | --- | --- | --- | --- | --- | --- | --- | --- | --- | --- | --- |
| 4.07 | 0.11 µg/mL | – | 0.0713 µg·h/mL | 0.0548 µg·h/mL | 0.0038 µM | – | 7% | – | 4.11 | – | – | 0.32 µg/mL | – | – | – | CCCC[C@H](N[C@@H](Cc1ccccc1)C(=O)N1CCC(OCOC)CC1)C(=O)N[C@@H](CC1CCCCC1)[C@@H](O)C[C@H](C(=O)NCCNc1noc(N)n1)C(C)C | – | – |
| 3.9 | – | 0.0667 µg·h/mL | 0.902 µg·h/mL | 6.8 µg·h/mL | – | – | 75% | 36.3% | – | 0.235 µg·h/mL | – | – | – | – | – | CCCC[C@H](N[C@@H](Cc1ccccc1)C(=O)N1CCC(OCOC)CC1)C(=O)N[C@@H](CC1CCCCC1)[C@@H](O)C[C@H](C(=O)NCCCN1CCOCC1)C(C)C | 4.14 | bioavailability [18]: 57%; Cmax ([2]; in vivo): 4.62 µg/mL; Arterial pressure [19]: 8356 % mmHg min; Arterial pressure [20]: 10803 % mmHg min; Cmax ([8]; in vivo): 0.19 µg/mL; Cmax ([21]; in vivo): 1.26 µg/mL; Cmax ([22]; in vivo): 4.7 µg/mL; AUC [23]: 0.693 µg·h/mL; Cmax ([14]; in vivo): 1.55 µg/mL; AUC [25]: 4 µg·h/mL |
